Screening data deposited in PubChem by several laboratories.
ALR H2O2 inh: inhibitors of human ALR sulfhydryl oxidase, primary screen, biochemical, H2O2 detection, HRP-luminol luminescence, single point; FAD-linked sulfhydryl oxidase ALR (Homo sapiens), P55789; purified ALR, DTT oxidation; inhibition, % (concentration not given with the values); hit rate 3.8% among 290,000; AID 485317, 2010;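 active = mean replicate inhibition above about 79%, with every replicate also reaching it, limit read from the data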
Target sequence (P55789 whole entry, looked up): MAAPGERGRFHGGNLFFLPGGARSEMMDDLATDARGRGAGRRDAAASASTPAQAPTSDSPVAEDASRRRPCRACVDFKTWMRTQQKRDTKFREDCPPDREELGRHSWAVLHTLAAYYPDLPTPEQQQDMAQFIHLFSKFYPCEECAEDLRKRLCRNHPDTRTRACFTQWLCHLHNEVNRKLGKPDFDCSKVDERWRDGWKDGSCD
AI-2 QS modul: Vibrio harveyi AI-2 quorum sensing modulators, primary screen, JMH597 strain, luminescence/OD600 ratio. Vibrio harveyi JMH597 AI-2 luminescence/OD600 ratio, 9 h; hits give low values; strain lacks LuxN and CqsS sensors; 0 = neutral-control median. activity change, % at 7.5 µM. hit rate 0.4% among 300,000. AID 2094, 2009; in the data active = activity change below about -75%, passing the limit was not always enough;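 also: luminescence divided by OD600 gain over 9 h not by final OD600 alone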
PHOSPHO1 inh: PubChem AID 1565; Phosphoethanolamine/phosphocholine phosphatase (Homo sapiens), Q8TCT1; recombinant PHOSPHO1, absorbance phosphatase assay; inhibition, % at 13.3 µM; hit rate 1.1% among 290,000; in the data active = inhibition above about 60%
HSF1 activator: HSF-1 activators, primary screen, NIH3T3-HGL cells, MG132 stress, luminescence, single point. activation, % at 9 µM. NIH3T3-HGL HSF-1 luciferase reporter, 8 h; 100% = twice DMSO control signal. hit rate 1.7% among 300,000;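 active = mean replicate activation of at least 50% with a set share of replicates each reaching 50%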;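 also: 0% = median of the neutral control wells and 100% = twice that signal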
HSF1 inhib: HSF1 inhibitors in luciferase reporter cells, primary screen, cell-based, NIH3T3, luminescence. NIH3T3-HGL HSE-luciferase, MG132-induced, luminescence 8 h; hits give low values. hit rate 0.77% among 300,000. activity change, negative = inhibition, % at 7.5 µM (by protocol);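 active = more than half of replicate wells show activity change below -50%, luminescence cut by over half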;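 also: luciferase reports HSF-1 transcriptional activity via heat shock element; 0% = median of DMSO wells and -100% = zero luminescence signal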
core dimer inh: inhibitors of HCV core protein dimerization, primary screen, biochemical, TR-FRET, high-throughput. TR-FRET GST/Flag-core106 dimerization, 1536-well. inhibition, % at 5 µM. hit rate 0.33% among 300,000. AID 1899, 2009;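 active = inhibition above the mean of all tested compounds plus 3 SD, set per screening campaign, cut at about 45% in these data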
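Material: GST/Flag-tagged HCV core106 proteins. Incubation: 4 h, 22.5 °C incubation. Read-out basis: inhibition (%) from 671 over 617 nm ratio. Measured by: TR-FRET, excitation 340 nm, emission 617 and 671 nm.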
Active calls of the source: *; . = no result shown. An excerpt weighted towards active compounds, which were near 6.8% of everything screened.

SMILES	ALR H2O2 inh	AI-2 QS modul	PHOSPHO1 inh	HSF1 activator	HSF1 inhib	core dimer inh
CC(C)CCNC(=S)Nc1ccccn1	91*	13	-2	3	2	0
Cc1cccc(C(=O)Nc2ccc3ccccc3c2)c1	16	27	34	66*	38	-3
O=C(/C=C/c1ccc(F)cc1)NC(=S)Nc1ccccc1O	-11	-49	2	26	18	.
CCOc1ccc(S(=O)(=O)N(CC(=O)N/N=C/c2ccc(-c3ccc([N+](=O)[O-])cc3)o2)c2ccccc2)cc1	-2	1	12	8	4	75*
CCN(CC)CCN1c2ccccc2Sc2ccccc21	100*	23	14	-5	-7	-6
Clc1ccc(SCc2csc(N3CCOCC3)n2)cc1	-2	12	21	72*	36	0
O=C(/C=C/c1cccc(F)c1)NCCCn1ccnc1	.	2	27	8	0	-1
CCCN1C(=O)S/C(=C\c2ccc(N3CCOCC3)o2)C1=O	86*	12	-29	93*	68	-24
NC(=O)C1CN(C(=O)c2cccc(S(=O)(=O)N3CCc4ccccc43)c2)c2ccccc2O1 (configuration not stated)	-1	.	.	.	.	.
Cc1cc(C)cc(OC(C)C(=O)Nc2ccc3c(c2)n(C)c(=O)n3C)c1 (configuration not stated)	-12	18	-1	-8	-5	.
Cc1cc(C)nc(NC(=O)c2ccc(C)c([N+](=O)[O-])c2)n1	5	20	14	-81	-72*	-9
Cc1cc(C(=O)Nc2ccccc2C(=O)O)oc1C	98*	20	27	11	3	-12
Cc1ccccc1CNC(=O)c1ccccc1N(C)S(=O)(=O)c1ccccc1	1	-5	14	-14	-3	8
O=C1C(Cl)=C(Nc2ccccc2O)C(=O)N1c1ccccc1	67	31	60*	34	24	4
O=S1(=O)N=C(N/N=C/c2ccccn2)c2ccccc21	5	-86*	-22	-10	0	-3
CC(=O)Nc1ccc(S(=O)(=O)NC(C)(C#N)C2CC2)cc1 (configuration not stated)	-9	-2	24	-8	-2	0
COC(=O)Cn1c(=NC(=O)c2ccc(OC)c(OC)c2)sc2cc(OC)ccc21	-23	11	6	0	-1	10
CN=c1scc(-c2ccccc2Br)n1/N=C/c1ccc[nH]1	5	-1	40	4	-6	0
CCN(CC)c1ccc(/C=N/N(c2ccccc2)c2ccccc2)c(O)c1	0	23	-4	-34	-17	-6
Cc1ccc(S(=O)(=O)N2CCN(C(=O)CCOc3cc(C)ccc3C)CC2)cc1	-22	.	.	.	.	.
CC(C)C(C)NC(=O)COc1ccc(S(=O)(=O)N2CCOCC2)cc1Cl (configuration not stated)	0	21	23	-13	4	-2
COc1ccc(S(=O)(=O)N(C)C)cc1NS(=O)(=O)c1ccc(F)c(F)c1F	-2	12	12	4	-4	4
COC(=O)COc1cccc2c(=O)n(CC(=O)NCCc3ccccc3)ccc12	-26	.	-6	.	.	-4
Cc1cccc(Nc2ncccc2C(=O)O)c1C	.	-11	-2	-67	-58*	3
O=C(CC1CCCCC1)c1c(O)c2ccccc2oc1=O	97*	24	-11	-4	12	7
O=[N+]([O-])c1cccc(CSc2ncnc3ccccc23)c1	99*	20	20	42	30	14
CCCCn1c(SC(C)C(=O)c2ccc(OC)cc2)nc2cc(S(N)(=O)=O)ccc21 (configuration not stated)	1	51	6	2	7	0
